Data set [1] in a line: Population pharmacokinetic analysis in db/db mice. Format: in vivo. The settings on record: after roflumilast-N-oxide dosing.
The next data set relates to PDE4. In words: Total PDE4 inhibition. Type of data set: in vivo. The settings on record: db/db mice, geometric mean; for Complete tPDE4i: roflumilast + roflumilast N-oxide.
For data set [2], the system named is HbA1c. In words: PK/PD model relating tPDE4i to HbA1c in db/db mice. Format: in vivo. An outline of the steps:
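Once-daily dosing of db/db mice for 28 days: test compound at 1, 3 or 10 mg/kg/day, reference PDE4 inhibitor at 0.3, 1 or 3 mg/kg/day, its N-oxide metabolite at 3 mg/kg/day, vehicle 4% methocel. HbA1c read on days -1, 14 and 28. Emax model links HbA1c rise over time to individual tPDE4i. Fit by nonlinear mixed-effects modelling with FOCE-interaction; checked by visual predictive check (200 simulations).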

Data set [3] can be described thus: Unbound fraction in mouse plasma in vitro. Type of data set: in vitro ADME.
A further data set has as its system diabetic mouse model. The settings on record: cited from earlier work.
Data set [4] has as its system HbA1c. The settings on record: clinical setting; cited from earlier work.
[5] abbreviates: roflumilast N-oxide 3 mg/kg/day.

As to `O=C(Nc1c(Cl)c[n+]([O-])cc1Cl)c1ccc(OC(F)F)c(OCC2CC2)c1` [roflumilast‐N‐oxide], in data set [1], the “Exposure of roflumilast relative to roflumilast-N-oxide” value is given as 2.6 % of roflumilast‐N‐oxide. In data set [1] (two-compartment model), the Apparent roflumilast clearance was 41.8 L/h and the “Apparent roflumilast-N-oxide clearance” value was determined as 1.09 L/h. In the data set with PDE4 (setting [5]), the tPDE4irof stood at 0.375, the tPDE4irofNO is listed as 22.1 and the “Complete tPDE4i” value is 22.5.

On to `O=C(Nc1c(Cl)c[n+]([O-])cc1Cl)c1ccc(OC(F)F)c(OCC2CC2)c1` [roflumilast(‐N‐oxide)], for which, in the data set on HbA1c [2] (final PK/PD model estimate, 28 days), the “PDE50 (tPDE4i leading to half-maximum effect on HbA1c)” value is on record as 27.1.

As a reminder, the fraction unbound is free concentration divided by total concentration. Read a low fraction unbound as little free substance. Regarding `O=C(Nc1c(Cl)cncc1Cl)c1ccc(OC(F)F)c(OCC2CC2)c1` [roflumilast], in the data set on PDE4 (roflumilast 0.3 mg/kg/day), the tPDE4irof is 0.744, the tPDE4irofNO was 0.731 and the “Complete tPDE4i” value is 1.49. In the data set with PDE4 (roflumilast 1 mg/kg/day), this molecule returned a tPDE4irof of 2.23 and a tPDE4irofNO of 2.31. In the data set on PDE4 (roflumilast 3 mg/kg/day), the tPDE4irof is listed as 6.56, the tPDE4irofNO is reported as 7.18 and the “Complete tPDE4i” value was 13.8. In addition, the “Dose required to reach half-maximum effect on HbA1c” value in the data set with HbA1c [2] (calculated from PDE50) was 5.9 mg/kg. This molecule came in with an unbound share (fraction unbound) in data set [3] of 0.037. Moreover, the Antidiabetic efficacy result with diabetic mouse model is recorded as “significant antidiabetic efficacy”. The HbA1c levels entry with HbA1c [4] is “significantly reduced”.

The values above are taken from article PMC5421726 (Clinical and Translational Science, 2017).
